# Screens: PubChem, Johns Hopkins Ion Channel Center
# KCNQ1 inh = inhibitors of human KCNQ1 channel, primary screen, cell-based, thallium flux, high-throughput | Potassium voltage-gated channel subfamily KQT member 1 (Homo sapiens), P51787 | CHO-K1 KCNQ1, FluxOR thallium flux fluorescence; active compounds read high | B-score at 10 µM | hit rate 1.3% among 310,000 | AID 2642, 2010;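 active = compounds whose thallium flux B-score, printed positive for inhibition, exceeds three library SD while starting fluorescence stays within three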;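 note: channel opened by potassium depolarization with thallium stimulus after 20 min compound exposure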
# KCNK9 block = KCNK9 potassium channel inhibitors, primary screen, HEK293 cells, thallium flux; hit rate 1.2% among 310,000; FluxOR thallium flux fluorescence; active compounds read low; B-score at 10 µM; Potassium channel subfamily K member 9 (Homo sapiens), Q9NPC2;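 active = ratio B-score over 3 SD below the library mean, with starting fluorescence within 5 SD of its mean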;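 note: negative B-score means less thallium flux so channel inhibition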
# hERG protect = hERG rescue from dofetilide block, primary screen, cell-based, CHO-hERG, FluxOR thallium flux, dofetilide IC70; Voltage-gated inwardly rectifying potassium channel KCNH2 (Homo sapiens), Q12809; dofetilide IC70 present; activation (rescue from dofetilide block), less the hit threshold, % at 10 µM; hit rate 0.51% among 310,000;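 active = activation above the mean of controls blocked by dofetilide plus 5 SD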;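 note: thallium influx through hERG after potassium depolarization seen as dye fluorescence rise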
# KCNK3 inh = human KCNK3 channel inhibitors, primary screen, CHO cells, FluxOR thallium flux, B-score; Potassium channel subfamily K member 3 (Homo sapiens), O14649; FluxOR fluorescence; active compounds read low; B-score at 10 µM; hit rate 0.84% among 340,000; AID 602410, 2012;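 active = B-score under library mean minus 4 SD, starting fluorescence ratio at most library mean plus 5 SD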;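 note: more negative B-score means stronger inhibition of thallium flux through KCNK3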
# Target sequence (O14649 whole entry, looked up): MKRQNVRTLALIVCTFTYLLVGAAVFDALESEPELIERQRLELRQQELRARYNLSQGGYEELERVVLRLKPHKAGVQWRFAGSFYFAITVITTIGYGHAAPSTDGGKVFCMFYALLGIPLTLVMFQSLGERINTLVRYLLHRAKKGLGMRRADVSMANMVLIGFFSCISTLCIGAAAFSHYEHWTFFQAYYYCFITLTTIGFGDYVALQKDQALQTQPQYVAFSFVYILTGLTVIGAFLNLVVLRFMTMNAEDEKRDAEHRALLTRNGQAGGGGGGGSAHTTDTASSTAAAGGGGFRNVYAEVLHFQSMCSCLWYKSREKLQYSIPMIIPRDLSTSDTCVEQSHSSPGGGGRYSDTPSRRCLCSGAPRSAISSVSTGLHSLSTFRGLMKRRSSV
# KCNQ1 act = potentiators or activators of KCNQ1 channel, primary screen, cell-based, thallium flux, high-throughput | Potassium voltage-gated channel subfamily KQT member 1 (Homo sapiens), P51787 | B-score at 10 µM | hit rate 0.35% among 310,000 | CHO-K1 KCNQ1, thallium flux FluxOR fluorescence; active compounds read high | AID 2648, 2010;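 active = fluorescence ratio B-score, a plate-corrected score, at least three library SD, with initial intensity B-score within 5 SD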
#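 Assay system: CHO-K1 cells stably expressing KCNQ1. Medium: assay buffer for compound exposure, DMSO matched across wells. Timing: 37 °C overnight plating, 90-min dark dye load, 20-min compound pretreatment. Signal: kinetic FluxOR fluorescence, 10 s baseline plus 110 s post-stimulus.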
# KCNK3 confirm = retest of human KCNK3 channel inhibitors, confirmation, CHO cells, FluxOR thallium flux, triplicate; FluxOR fluorescence; 0% buffer, 100% carvedilol maximal block; hit rate 99% among 2,400; shares compounds with KCNK3 inh; ratio percent of control, % at 10 µM;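 active = ratio percent of control, averaged over triplicates, above buffer control mean plus 5 SD, cut at about 64% in these data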;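 note: ratio is the fluorescence rise from min to max over baseline after thallium stimulus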
# KCNK3 noninduced = thallium flux inhibition in non-induced cells, primary screen, counter-screen for KCNK3 inhibitor project, cell-based, non-induced KCNK3 line, FluxOR thallium, triplicate. non-induced KCNK3 parental cells; active compounds read low. shares compounds with KCNK3 inh. hit rate 40% among 2,400. thallium flux ratio (lower = more inhibition) at 10 µM. AID 651747, 2012;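 active = thallium flux ratio, averaged over three wells, more than 5 SD below the buffer control mean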;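 note: host cells are CHO cells without KCNK3 induction; ratio is peak minus trough fluorescence over baseline then normalized to buffer controls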
# * hit, by the source's call; i = inactive; · = no result shown. Hits are enriched below; roughly 3.1% of the tested compounds scored in any of these assays.
SMILES,KCNQ1 inh,KCNK9 block,hERG protect,KCNK3 inh,KCNQ1 act,KCNK3 confirm,KCNK3 noninduced
COc1cc2c(cc1OC)CN(C(=O)c1cc(C3CC3)nn1-c1ccccc1)CC2,·,·,·,i,·,·,·
Cc1cccc(Nc2nc(N)c([N+](=O)[O-])c(N3CC(C)OC(C)C3)n2)c1 (centres undefined),i,i,-10,-9*,i,88*,i
C/C(=N\OCc1nc2ccccc2c(=O)n1/N=C/c1cc([N+](=O)[O-])ccc1O)c1ccccc1,6*,i,-31,-9.1*,i,95*,0.12*
CCc1nnc(NC(=O)C2CCN(C(=O)c3ccco3)CC2)s1,i,i,-1,-8.8*,i,81*,i
CCOc1ccc(NC(=O)CN(C)C(=O)CCCOc2ccc(Cl)c(C)c2)cc1OCC,i,i,-6,-9.9*,i,93*,i
CCOC(=O)c1n[nH]n2c1nc(=O)c1ccccc12,i,i,-9,i,i,·,·
CC(Oc1ccc(F)cc1)C(=O)Nc1sc2c(c1C(=O)NCc1cccnc1)CCCC2 (centres undefined),i,i,-10,-8.9*,i,113*,i
CCCCSc1nc2c(c(C(F)(F)F)c1C#N)CCC2,i,i,-11,-9.1*,i,119*,0.15*
Cc1cccc2c1-c1sc(C(=O)N3CCc4ccccc4C3)cc1CO2,i,i,-7,-8.7*,i,87*,0.14*
CN(C)c1ccc(C(CNC(=O)COc2ccc(Cl)cc2)N2CCCC2)cc1 (centres undefined),i,i,-9,i,i,·,·
COc1ccc(OC)c(-c2csc(NC(=O)C3=COCCO3)n2)c1,i,i,-15,-9.1*,i,91*,i
CCOC(=O)c1c(C)[nH]c(C)c1S(=O)(=O)N(C)CC(=O)Nc1cccc(C)c1,i,i,-5,i,i,·,·
C[C@H](CO)N1C[C@H](C)[C@@H](CN(C)S(=O)(=O)c2ccccc2)Oc2ccc(NC(=O)CCN3CCOCC3)cc2C1=O,·,·,·,i,·,·,·
CC1=Nc2ccccc2/C1=C/c1sc(=N)n(-c2nccs2)c1O,10*,i,-24,-10*,i,175*,0.089*
O=c1c2ccccc2nc(SCc2nc3ccccc3s2)n1Cc1ccco1,i,i,-5,-12*,i,127*,0.15*
c1ccc(-c2nc(NCc3cccnc3)c3ccccc3n2)cc1,i,i,-15,-9.2*,i,111*,0.15*
CSCC[C@H](NC(=O)[C@@H]1Cc2ccccc2CN1)C(=O)NC[C@H]1CC[C@H](C(=O)O)CC1,i,i,-8,i,i,·,·
COc1ccc(-n2nc3c(c2NC(=O)C2CC(=O)N(c4ccccc4)C2)CS(=O)(=O)C3)cc1 (centres undefined),i,i,-10,i,i,·,·
COc1ccccc1N1CCN(CCCNC(=O)C2CCCN(c3ncnc4c3nc3n4CCCCC3)C2)CC1 (centres undefined),i,i,-13,i,i,·,·
Fc1ccc(/C=C2\CCCC3=C2Nc2ncnn2C3c2ccc(F)cc2)cc1 (centres undefined),i,i,-14,-9.6*,i,114*,0.14*
O=C(C1CC(=O)N(c2ccccc2)C1)N1CCN(c2ccccc2)CC1 (centres undefined),i,i,-8,i,i,·,·
CCc1ccc(NC(=O)C(=S)NC2CCCCC2)cc1,i,i,-17,i,i,·,·
O=C(NC1CCN(Cc2ccccc2)CC1)c1ccccc1OCc1ccccc1Cl,i,-7.8*,-17,-11*,i,99*,i
Cc1cc(C)nc(N/N=C/c2sccc2C)n1,i,i,-3,i,i,·,·
O=C(C[n+]1cccc(NC(=O)c2ccccc2)c1)c1cccc([N+](=O)[O-])c1,i,i,-10,i,i,·,·
SMILES,KCNQ1 inh,KCNK9 block,hERG protect,KCNK3 inh,KCNQ1 act,KCNK3 confirm,KCNK3 noninduced
O=C(NCc1cccnc1)Nc1ccc(F)cc1F,i,i,-13,i,i,·,·
CCCCNC(=S)N1CCN(C(c2ccccc2)c2ccccc2)CC1,i,-6.8*,-28,-11*,i,93*,0.11*
CCCCC(=O)Oc1c(S(=O)(=O)c2ccccc2)c(C)nn1C(C)(C)C,i,i,-4,-10*,i,118*,i
CC(=O)c1sc(NC(=O)CN2C(=O)C3CC=CCC3C2=O)nc1-c1ccccc1 (centres undefined),i,i,-5,i,i,·,·
O=C(NC1CCN(C(=O)N2c3ccccc3Sc3ccccc32)CC1)c1ccccc1F,i,i,-8,-11*,i,89*,i
COc1ccc(C(NCC(=O)NC(C)c2ccc(Cl)cc2)c2ccccc2)cc1 (centres undefined),i,i,-1,-9.5*,i,126*,0.12*
Cc1cc(C)c(S(=O)(=O)N2CCN(S(=O)(=O)N3CCOCC3)CC2)c(C)c1,i,i,-4,-13*,i,52*,i
O=C(O)C(=O)/C(=C\c1cccc2ccccc12)c1ccc2ccccc2n1,i,i,-2,-9.1*,i,137*,i
O=C(COc1cccc(C(F)(F)F)c1)N1CCN(c2ccc(O)cc2)CC1,i,i,-14,i,i,·,·
O=[N+]([O-])c1ccc(CN2CCC(Cc3ccccc3)CC2)cc1,i,i,-9,i,i,·,·
CNS(=O)(=O)c1cccc(C(=O)OCC(=O)N2CC(C)OC(C)C2)c1 (centres undefined),i,i,-4,i,i,·,·
Cc1ccc(C23CC4CC(CC(C(=O)NN)(C4)C2)C3)cc1,i,i,-4,i,i,·,·
COC(=O)c1sccc1NC(=O)CC1C(=O)NCCN1C(=O)Nc1cc(Cl)ccc1OC (centres undefined),i,i,-8,-10*,i,91*,i
COc1cccc(NC(=O)c2cc(-c3ccc(OC)cc3OC)nc3ccccc23)c1,6*,i,-9,-9.4*,i,103*,i
COCc1cc(C)nc(SCc2ccc(Br)cc2)c1C#N,i,i,-8,-11*,i,106*,i
Cn1cc([C@@H]2C[C@H]3CN(Cc4cccc(Cl)c4)C(=O)[C@]34CCCN24)c(-c2ccccc2)n1,i,-7.3*,-6,-9.7*,i,100*,i
CCC(C)(C)n1nnnc1CN1CCN(C(c2ccccc2)c2ccccc2)CC1,i,i,-15,-13*,i,141*,0.13*
Cc1ccc(NC(=O)c2sccc2C)nc1,i,i,-9,i,i,·,·
